From ChEMBL document CHEMBL1155233, “Structure mechanism insights and the role of nitric oxide donation guide the development of oxadiazole-2-oxides as therapeutic agents against schistosomiasis” (J Med Chem, 2009)
Values after ≈ are worked out from the molar mass of the structure shown. Active and inactive are the calls of the source. The calls are words filed in the database; no cut-off is given here.

Legend:
[1] = Induction of nitric oxide release at 10 uM in presence of Schistosoma mansoni recombinant TGR; type: functional
[2] = target: T1, Thioredoxin reductase 1, cytoplasmic (Rattus norvegicus, UniProt O89049); assay: Inhibition of rat recombinant TrxR1 after 10 mins
T1 sequence (O89049 whole entry): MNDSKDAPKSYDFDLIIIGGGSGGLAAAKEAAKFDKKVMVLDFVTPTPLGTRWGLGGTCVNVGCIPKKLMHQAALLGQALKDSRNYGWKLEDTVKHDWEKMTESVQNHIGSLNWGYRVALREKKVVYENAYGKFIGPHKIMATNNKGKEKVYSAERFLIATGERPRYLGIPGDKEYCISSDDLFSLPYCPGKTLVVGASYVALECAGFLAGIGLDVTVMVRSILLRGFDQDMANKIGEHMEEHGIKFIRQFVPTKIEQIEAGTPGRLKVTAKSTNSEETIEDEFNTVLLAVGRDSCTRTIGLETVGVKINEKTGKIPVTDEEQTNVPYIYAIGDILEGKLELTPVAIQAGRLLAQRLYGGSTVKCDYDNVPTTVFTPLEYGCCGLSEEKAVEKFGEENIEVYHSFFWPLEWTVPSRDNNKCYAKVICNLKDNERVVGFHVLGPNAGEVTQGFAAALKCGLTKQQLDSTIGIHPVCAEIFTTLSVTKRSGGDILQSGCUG

Schistosoma mansoni [3] = assay: Antischistosomal activity against Schistosoma mansoni assessed as induction of parasite mortality after 16 hrs; type: functional; design: concentration or dose not given beside the values
Method in brief: (§1)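 Cultured ex vivo worms were exposed to 10 μM compound. Worm effects were scored by visual examination at time points over a 72 h time-course.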

Schistosoma mansoni [4] = assay: Antischistosomal activity against Schistosoma mansoni assessed as parasite killing after 2 hrs; type: functional, organism-based; method in brief: as §1
[5] = Induction of nitric oxide release at 10 uM in presence of cysteine; type: physicochemical
Schistosoma mansoni [6] = assay: Antischistosomal activity against Schistosoma mansoni assessed as induction of parasite mortality after 72 hrs; type: functional; design: concentration or dose not given beside the values; method in brief: as §1
[7] = target: T2, Glutathione reductase, mitochondrial (Homo sapiens, UniProt P00390); assay: Inhibition of human recombinant GR after 15 mins in presence of NADPH
T2 sequence (P00390 whole entry): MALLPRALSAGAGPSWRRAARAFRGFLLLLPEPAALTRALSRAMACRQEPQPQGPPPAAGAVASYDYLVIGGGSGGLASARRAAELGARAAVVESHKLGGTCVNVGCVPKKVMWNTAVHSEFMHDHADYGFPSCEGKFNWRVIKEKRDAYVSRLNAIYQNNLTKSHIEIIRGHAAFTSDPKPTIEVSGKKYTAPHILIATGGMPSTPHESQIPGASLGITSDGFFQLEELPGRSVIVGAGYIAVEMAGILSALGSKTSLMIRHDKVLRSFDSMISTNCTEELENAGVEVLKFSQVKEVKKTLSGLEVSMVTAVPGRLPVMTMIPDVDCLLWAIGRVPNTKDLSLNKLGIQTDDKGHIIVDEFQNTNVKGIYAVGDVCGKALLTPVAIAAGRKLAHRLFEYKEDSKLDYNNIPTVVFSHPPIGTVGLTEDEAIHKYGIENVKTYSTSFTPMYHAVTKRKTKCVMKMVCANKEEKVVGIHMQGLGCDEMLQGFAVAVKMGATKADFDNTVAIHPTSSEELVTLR

[8] = Induction of nitric oxide release at 10 uM in presence of Schistosoma mansoni recombinant TGR and NADPH; type: functional
Schistosoma mansoni [9] = assay: Antischistosomal activity against Schistosoma mansoni assessed as induction of parasite mortality after 24 hrs; type: functional; design: concentration or dose not given beside the values; method in brief: as §1
Schistosoma mansoni [10] = assay: Antischistosomal activity against Schistosoma mansoni assessed as induction of parasite curling after 8 hrs; type: functional, organism-based; method in brief: as §1
Schistosoma mansoni [11] = assay: Antischistosomal activity against Schistosoma mansoni assessed as induction of parasite mortality after 48 hrs; type: functional; design: concentration or dose not given beside the values; method in brief: as §1
Schistosoma mansoni [12] = assay: Antischistosomal activity against Schistosoma mansoni assessed as parasite killing after 4 hrs; type: functional; method in brief: as §1
Schistosoma mansoni [13] = assay: Antischistosomal activity against Schistosoma mansoni assessed as induction of parasite sluggish movement after 4 hrs; type: functional, organism-based; method in brief: as §1
Schistosoma mansoni [14] = assay: Antischistosomal activity against Schistosoma mansoni assessed as induction of parasite mortality after 8 hrs; type: functional; design: concentration or dose not given beside the values; method in brief: as §1
Schistosoma mansoni [15] = assay: Antischistosomal activity against Schistosoma mansoni assessed as induction of parasite sluggish movement after 8 hrs; type: functional, organism-based; method in brief: as §1
[16] = Metabolic stability in human liver microsomes assessed as compound remaining over 60 mins in presence of NADPH; type: ADME, Microsome; settings: read-out: Stability
Caco-2 [17] = assay: Apparent permeability from apical to basolateral side of human Caco-2 cells
[18] = Solubility by quantitative nitrogen detection based method
Caco-2 [19] = assay: Apparent permeability from basolateral to apical side of human Caco-2 cells
hERG (KCNH2) = hERG (KCNH2) (Homo sapiens, UniProt Q12809); assay: Inhibition of human ERG expressed in HEK293 cells at 10 uM by fast patch clamp method; settings: HEK293 cells expressing human ERG
[20] = Metabolic stability in human liver microsomes assessed as compound remaining over 60 mins in absence of NADPH; type: ADME, Microsome; settings: read-out: Stability
[21] = Distribution coefficient, log D of the compound; settings: octanol/water
Schistosoma mansoni [22] = assay: Antischistosomal activity against Schistosoma mansoni assessed as induction of parasite sluggish movement after 16 hrs; type: functional, organism-based; method in brief: as §1
Schistosoma mansoni [23] = assay: Antischistosomal activity against Schistosoma mansoni assessed as induction of parasite curling after 4 hrs; type: functional, organism-based; method in brief: as §1
[24] = Reactivity with cysteine at 0.1 mM in 0.1M phosphate buffer assessed as amount of compound unreacted by HPLC
[25] = target: T3, Thioredoxin glutathione reductase (Schistosoma mansoni, UniProt Q962Y6); assay: Inhibition of Schistosoma mansoni TGR
T3 sequence (Q962Y6 whole entry): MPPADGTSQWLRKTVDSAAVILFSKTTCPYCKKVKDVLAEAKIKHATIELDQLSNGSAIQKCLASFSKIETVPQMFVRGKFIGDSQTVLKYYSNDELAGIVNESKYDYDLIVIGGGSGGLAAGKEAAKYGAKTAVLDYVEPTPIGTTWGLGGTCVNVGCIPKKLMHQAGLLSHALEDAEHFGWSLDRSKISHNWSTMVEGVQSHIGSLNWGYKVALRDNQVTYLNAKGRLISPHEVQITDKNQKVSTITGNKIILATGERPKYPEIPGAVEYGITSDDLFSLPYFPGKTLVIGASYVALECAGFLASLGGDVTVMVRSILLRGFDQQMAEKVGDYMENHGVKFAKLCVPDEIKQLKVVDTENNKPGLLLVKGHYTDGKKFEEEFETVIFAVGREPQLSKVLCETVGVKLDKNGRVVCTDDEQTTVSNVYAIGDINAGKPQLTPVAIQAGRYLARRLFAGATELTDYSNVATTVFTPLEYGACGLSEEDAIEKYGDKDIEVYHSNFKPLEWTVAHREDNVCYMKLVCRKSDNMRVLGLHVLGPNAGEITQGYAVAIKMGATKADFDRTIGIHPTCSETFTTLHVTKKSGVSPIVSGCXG

Schistosoma mansoni [26] = assay: Antischistosomal activity against Schistosoma mansoni assessed as induction of parasite sluggish movement after 48 hrs; type: functional, organism-based; method in brief: as §1
Schistosoma mansoni [27] = assay: Antischistosomal activity against Schistosoma mansoni assessed as induction of parasite sluggish movement after 24 hrs; type: functional, organism-based; method in brief: as §1

Sequence of hERG (KCNH2) (Q12809 whole entry): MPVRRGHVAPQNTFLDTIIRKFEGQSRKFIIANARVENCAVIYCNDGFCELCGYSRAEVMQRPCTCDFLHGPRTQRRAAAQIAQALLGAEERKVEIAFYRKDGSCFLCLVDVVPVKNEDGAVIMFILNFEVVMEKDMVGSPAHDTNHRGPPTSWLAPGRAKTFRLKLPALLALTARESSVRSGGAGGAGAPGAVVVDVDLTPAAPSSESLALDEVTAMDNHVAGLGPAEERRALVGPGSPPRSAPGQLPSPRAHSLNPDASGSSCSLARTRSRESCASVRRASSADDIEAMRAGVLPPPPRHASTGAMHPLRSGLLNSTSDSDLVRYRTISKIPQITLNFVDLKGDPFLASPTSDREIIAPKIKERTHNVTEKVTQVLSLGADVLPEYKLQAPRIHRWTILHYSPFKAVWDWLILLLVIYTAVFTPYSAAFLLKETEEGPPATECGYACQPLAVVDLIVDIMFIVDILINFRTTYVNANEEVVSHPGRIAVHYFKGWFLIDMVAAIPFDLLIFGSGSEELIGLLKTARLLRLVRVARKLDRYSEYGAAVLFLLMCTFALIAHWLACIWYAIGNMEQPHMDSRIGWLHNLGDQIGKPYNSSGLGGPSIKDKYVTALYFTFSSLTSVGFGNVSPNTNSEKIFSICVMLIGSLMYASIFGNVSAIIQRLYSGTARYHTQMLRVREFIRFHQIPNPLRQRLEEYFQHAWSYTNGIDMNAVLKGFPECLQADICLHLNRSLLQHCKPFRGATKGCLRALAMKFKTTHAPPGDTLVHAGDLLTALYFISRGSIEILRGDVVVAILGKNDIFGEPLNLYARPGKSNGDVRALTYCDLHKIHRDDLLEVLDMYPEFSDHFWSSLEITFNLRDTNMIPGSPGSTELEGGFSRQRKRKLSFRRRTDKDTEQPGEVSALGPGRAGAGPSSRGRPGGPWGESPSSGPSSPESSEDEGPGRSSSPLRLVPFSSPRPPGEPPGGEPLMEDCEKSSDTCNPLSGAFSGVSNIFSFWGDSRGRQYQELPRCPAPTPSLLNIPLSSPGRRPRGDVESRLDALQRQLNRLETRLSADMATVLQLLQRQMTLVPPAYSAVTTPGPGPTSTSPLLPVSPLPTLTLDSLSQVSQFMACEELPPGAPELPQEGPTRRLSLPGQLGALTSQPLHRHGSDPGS

N#Cc1c(-c2ccc(F)c(Br)c2)no[n+]1[O-]
Activity [1]: 2%
IC50 [2]: 250 µM
Activity (Schistosoma mansoni [3]): Active
Activity (Schistosoma mansoni [4]): inactive
Activity [5]: 69%
Activity (Schistosoma mansoni [6]): 100%
IC50 [7]: > 50 µM
Activity [8]: 19%
Activity (Schistosoma mansoni [9]): 5%
Activity (Schistosoma mansoni [10]): Active
Activity (Schistosoma mansoni [11]): 75%
Activity (Schistosoma mansoni [12]): inactive

N#Cc1c(-c2cccc(Cl)c2)no[n+]1[O-]
Activity [1]: 1%
IC50 [2]: < 12.5 µM
Activity (Schistosoma mansoni [3]): 20%
Activity (Schistosoma mansoni [4]): inactive
Activity [5]: 50%
Activity (Schistosoma mansoni [6]): 100%
Activity (Schistosoma mansoni [13]): Active
IC50 [7]: 35.7 µM
Activity [8]: 12%
Activity (Schistosoma mansoni [9]): 64%
Activity (Schistosoma mansoni [14]): 15%
Activity (Schistosoma mansoni [11]): 80%

N#Cc1c(-c2ccc(O)cc2)no[n+]1[O-]
IC50 [2]: > 400 µM
Activity (Schistosoma mansoni [15]): Active
Activity (Schistosoma mansoni [3]): 15%
Activity (Schistosoma mansoni [4]): inactive
Activity (Schistosoma mansoni [6]): 100%
IC50 [7]: > 50 µM
Activity (Schistosoma mansoni [9]): 40%
Activity (Schistosoma mansoni [11]): 60%
Activity (Schistosoma mansoni [12]): inactive

N#Cc1c(-c2ccc(Br)cc2)no[n+]1[O-]
Activity [1]: 4%
IC50 [2]: 250 µM
remaining at 1 h [16]: 10%
Activity (Schistosoma mansoni [3]): 60%
Papp (Caco-2 [17]): 79 nm/s
Activity (Schistosoma mansoni [4]): inactive
Activity [5]: 68%
solubility [18]: 18.6 µM (≈ 4.95 µg/mL)
Activity (Schistosoma mansoni [6]): 100%
Activity (Schistosoma mansoni [13]): Active
IC50 [7]: > 50 µM
Activity [8]: 19%
Activity (Schistosoma mansoni [9]): 100%
Activity (Schistosoma mansoni [14]): 39%
Papp (Caco-2 [19]): 48 nm/s
inhibition at 10 µM (hERG (KCNH2)): 5.5%
Activity (Schistosoma mansoni [11]): 100%
remaining at 1 h [20]: 67%
logD [21]: 3.1

N#Cc1c(-c2ccc(-c3ccccc3)cc2)no[n+]1[O-]
Activity (Schistosoma mansoni [15]): Active
Activity (Schistosoma mansoni [22]): Active
Activity (Schistosoma mansoni [4]): inactive
Activity (Schistosoma mansoni [6]): 45%
Activity (Schistosoma mansoni [9]): Active
Activity (Schistosoma mansoni [11]): 40%
Activity (Schistosoma mansoni [12]): inactive

N#Cc1c(-c2cccc(-c3no[n+]([O-])c3C#N)c2)no[n+]1[O-]
IC50 [2]: 150 µM
Activity (Schistosoma mansoni [3]): 60%
Activity (Schistosoma mansoni [23]): Active
Activity (Schistosoma mansoni [4]): inactive
solubility [18]: 5 µM (≈ 1.48 µg/mL)
IC50 [7]: > 50 µM
Activity (Schistosoma mansoni [9]): 100%
Activity (Schistosoma mansoni [14]): 45%
inhibition at 10 µM (hERG (KCNH2)): 7.8%
Activity (Schistosoma mansoni [11]): 100%

N#Cc1c(-c2ccccc2)no[n+]1[O-] [FUROXAN]
Activity [1]: 1.5%
Activity (Schistosoma mansoni [23]): Active
Activity (Schistosoma mansoni [4]): inactive
Activity [8]: 15%
Activity [24]: Active

N#Cc1c(-c2cccs2)no[n+]1[O-]
Activity [1]: 1%
remaining at 1 h [16]: 1%
Activity (Schistosoma mansoni [3]): 25%
IC50 [25]: 3.5 µM
Activity (Schistosoma mansoni [4]): inactive
Activity [5]: 20%
solubility [18]: 240 µM (≈ 46.4 µg/mL)
Activity (Schistosoma mansoni [6]): 100%
Activity [8]: 2%
Activity (Schistosoma mansoni [9]): 25%
Papp (Caco-2 [19]): 90 nm/s
inhibition at 10 µM (hERG (KCNH2)): 3.4%
Activity (Schistosoma mansoni [11]): 100%
remaining at 1 h [20]: 64%
Activity (Schistosoma mansoni [12]): inactive

N#Cc1c(-c2cc(F)cc(-c3no[n+]([O-])c3C#N)c2)no[n+]1[O-]
remaining at 1 h [16]: 20%
Activity (Schistosoma mansoni [3]): 55%
Papp (Caco-2 [17]): 79 nm/s
Activity (Schistosoma mansoni [4]): inactive
solubility [18]: 89.1 µM (≈ 28 µg/mL)
Activity (Schistosoma mansoni [9]): 78%
Papp (Caco-2 [19]): 27 nm/s
inhibition at 10 µM (hERG (KCNH2)): 29.4%
Activity (Schistosoma mansoni [11]): 100%
remaining at 1 h [20]: 51%
Activity [24]: Active
logD [21]: 2.91
Activity (Schistosoma mansoni [12]): inactive

Cc1c(-c2ccccc2)no[n+]1[O-]
Activity [1]: < 1%
IC50 [2]: > 400 µM
Activity (Schistosoma mansoni [3]): inactive
Activity (Schistosoma mansoni [4]): inactive
Activity [5]: 2%
Activity (Schistosoma mansoni [6]): 5%
IC50 [7]: > 50 µM
Activity [8]: < 1%
Activity (Schistosoma mansoni [9]): inactive
Activity (Schistosoma mansoni [14]): inactive
Activity (Schistosoma mansoni [26]): Active
Activity [24]: inactive
Activity (Schistosoma mansoni [12]): inactive

O=Cc1c(-c2ccccc2)no[n+]1[O-]
Activity [1]: 1%
IC50 [2]: < 12.5 µM
Activity (Schistosoma mansoni [3]): inactive
Activity (Schistosoma mansoni [4]): inactive
Activity [5]: 9%
Activity (Schistosoma mansoni [6]): 5%
IC50 [7]: 35.2 µM
Activity [8]: 7%
Activity (Schistosoma mansoni [14]): inactive
Activity (Schistosoma mansoni [27]): Active
Activity (Schistosoma mansoni [11]): 3%
Activity (Schistosoma mansoni [12]): inactive
